Published values pooled from the literature.
Protocols differ between the studies behind these lines.
Target: Cannabinoid receptor 2 (CNR2, Homo sapiens, UniProt P34972)
Observed: ligand displacement
Method: radioligand

CCCCCc1cc(O)c2c(c1)OC(C)(C)c1cc(O)c(C)cc1-2 has a Ki of 11 nM (cell membranes).
The Ki of Cc1nonc1Cn1nnc2c(N3CC[C@H](O)C3)nc(C(C)(C)C)nc21 is reported as 11 nM (cell membranes).
The Ki of Cc1c(C(=O)Nc2ccc(F)nc2)nc(-c2ccc(Cl)cc2Cl)n1-c1ccc(OS(=O)(=O)CCC(F)(F)F)cc1 is reported as 1.4 nM (cell membranes).
The Ki of CCCc1cc(O)c2c(c1)OC(C)(C)[C@@H]1CCC(C)=C[C@@H]21 is reported as 105 nM (cell membranes).
With CC1(C)C(C(=O)c2cn(CCCCCF)c3ccccc23)C1(C)C the Ki was 2.13 nM (cell membranes).
For C=CCC(CC)(NC(=O)c1ccc(C2CC2)c(Cc2ccc(F)cc2)n1)C(=O)OCC (stereo not drawn), the Ki was 0.8 nM (cell membranes).
For NC(=O)[C@@H]1CC(F)(F)CN1C(=O)c1ccc(N2CC(F)(F)C2)c(OCC2CC2)n1, the Ki was 40 nM (cell membranes).
With CCOC(=O)C(CCCOC)NC(=O)c1ccc(C2CC2)c(Cc2ccc(F)cc2)n1 (stereo not drawn) the Ki was 17 nM (cell membranes).
The Ki of CCCCCc1cc(O)c(C/C=C(\C)CCC2OC2(C)C)c(O)c1 (stereo not drawn) is reported as 4720 nM (cell membranes).
CCOC(=O)C(CC)(CCCSCCOCCOCCOCCNC(=O)OC(C)(C)C)NC(=O)c1ccc(C2CC2)c(Cc2ccc(F)cc2)n1 (stereo not drawn) gave a Ki of 138 nM (cell membranes).
The Ki of CCCCCc1cc2c(c(O)c1C(=O)O)C1C=C(C)CCC1C(C)(C)O2 (stereo not drawn) is reported as 1650 nM (cell membranes).
With CCCC(C)(C)c1ccc2c(c1)OC(C)(C)[C@@H]1CC=C(C)C[C@@H]21 the Ki was 34.9 nM (cell membranes).
With Cc1c(C(=O)Nc2ccc(C(F)(F)F)cn2)nc(-c2ccc(Cl)cc2Cl)n1-c1ccc(OS(=O)(=O)CCC(F)(F)F)cc1 the Ki was 4.9 nM (cell membranes).
The Ki of CCOC(=O)C(CC)(CCCSCCOCCOCCNc1ccc([N+](=O)[O-])c2nonc12)NC(=O)c1ccc(C2CC2)c(Cc2ccc(F)cc2)n1 (racemic) is reported as 22 nM (cell membranes).
For CCCCCn1c2ccccc2c2cc(C(=O)NCC3CCN(CC(=O)NC(C)(C)C)CC3)ccc21, the Ki was > 5000 nM.
